Measurements published in ChEMBL document CHEMBL3525912, “Sulfation of 4-hydroxy toremifene: individual variability, isoform specificity, and contribution to toremifene pharmacogenomics” (Drug Metab Dispos, 2012).

B1: Sulfotransferase 1A1 (Homo sapiens) (protein)
chain: MELIQDTSRPPLEYVKGVPLIKYFAEALGPLQSFQARPDDLLISTYPKSGTTWVSQILDMIYQGGDLEKCHRAPIFMRVPFLEFKAPGIPSGMETLKDTPAPRLLKTHLPLALLPQTLLDQKVKVVYVARNAKDVAVSYYHFYHMAKVHPEPGTWDSFLEKFMVGEVSYGSWYQHVQEWWELSRTHPVLYLFYEDMKENPKREIQKILEFVGRSLPEETVDFVVQHTSFKEMKKNPMTNYTTVPQEFMDHSISPFMRKGMAGDWKTTFTVAQNERFDADYAEKMAGCSLSFRSEL
B2: Sulfotransferase 1E1 (Homo sapiens) (protein)
chain: MNSELDYYEKFEEVHGILMYKDFVKYWDNVEAFQARPDDLVIATYPKSGTTWVSEIVYMIYKEGDVEKCKEDVIFNRIPFLECRKENLMNGVKQLDEMNSPRIVKTHLPPELLPASFWEKDCKIIYLCRNAKDVAVSFYYFFLMVAGHPNPGSFPEFVEKFMQGQVPYGSWYKHVKSWWEKGKSPRVLFLFYEDLKEDIRKEVIKLIHFLERKPSEELVDRIIHHTSFQEMKNNPSTNYTTLPDEIMNQKLSPFMRKGITGDWKNHFTVALNEKFDKHYEQQMKESTLKFRTEI

Legend:
[1] = substrate: CN(C)CCOc1ccc(/C(=C(/CCCl)c2ccccc2)c2ccc(O)cc2)cc1; test: Activity of human SULT1A1 expressed in escherichia coli assessed as enzyme-mediated 4-(4-chloro-1-(4-(2-(dimethylamino)ethoxy)phenyl)-2-phenylbut-1-enyl)phenyl hydrogen sulfate formation after 15 mins by Michaelis-Menten equation in presence of 20 uM PAPS; format: ADME
Outline: (§1)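 Purified E. coli-expressed human enzyme (DEAE-Sepharose, ~80% pure; activity per total protein) incubated with 0.1–30 µM 4-OH-TOR, 20 µM PAPS, 50 mM potassium phosphate pH 6.2, 15 min at 37 °C. Reaction started with enzyme, stopped with acetonitrile:acetic acid (96:4). Sulfate quantified by radio-HPLC. Triplicate runs, corrected with a no-substrate control. Low substrate range chosen to limit substrate inhibition.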

[2] = substrate: CN(C)CCOc1ccc(/C(=C(/CCCl)c2ccccc2)c2ccc(O)cc2)cc1; test: Activity of human SULT1E1 expressed in escherichia coli assessed as enzyme-mediated 4-(4-chloro-1-(4-(2-(dimethylamino)ethoxy)phenyl)-2-phenylbut-1-enyl)phenyl hydrogen sulfate formation after 15 mins by Michaelis-Menten equation in presence of 20 uM PAPS; format: ADME; outline: as §1

Protein | Km [1] | Vmax [1] | Km [2] | Vmax [2]
B1 | 2.6 µM | 0.0085 µmol/min |  | 
B2 |  |  | 6.4 µM | 0.0055 µmol/min
